Results published in ChEMBL document CHEMBL4732269, “Design, Synthesis, and Biological Evaluation of Imidazopyridines as PD-1/PD-L1 Antagonists” (ACS Med Chem Lett, 2021).
Calls of active or inactive are those of the source. No cut-off for these calls is given here.

Assays:
Assay type in all cases: protein-complex assay
[1] = molecular target: T1, Programmed cell death protein 1/Programmed cell death 1 ligand 1 (Homo sapiens, UniProt Q15116+Q9NZQ7); experiment: Antagonist activity at human PD1/PD-L1
T1 sequence (Q15116 whole entry): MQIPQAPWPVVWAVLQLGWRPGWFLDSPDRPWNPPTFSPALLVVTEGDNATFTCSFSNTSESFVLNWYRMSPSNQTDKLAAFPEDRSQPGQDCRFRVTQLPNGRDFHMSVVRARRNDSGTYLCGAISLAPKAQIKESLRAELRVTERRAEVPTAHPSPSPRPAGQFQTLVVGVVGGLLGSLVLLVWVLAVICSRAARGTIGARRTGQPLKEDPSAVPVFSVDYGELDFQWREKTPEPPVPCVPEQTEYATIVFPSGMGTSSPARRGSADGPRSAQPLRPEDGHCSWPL
T1 sequence (Q9NZQ7 whole entry): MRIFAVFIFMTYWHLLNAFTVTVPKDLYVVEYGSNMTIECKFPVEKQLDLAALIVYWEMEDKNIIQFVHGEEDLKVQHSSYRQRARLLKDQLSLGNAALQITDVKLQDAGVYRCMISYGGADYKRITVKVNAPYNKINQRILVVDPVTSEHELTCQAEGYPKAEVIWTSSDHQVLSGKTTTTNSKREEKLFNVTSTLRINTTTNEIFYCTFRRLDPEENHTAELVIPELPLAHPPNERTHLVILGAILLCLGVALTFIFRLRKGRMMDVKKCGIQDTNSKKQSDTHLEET

[2] = molecular target: T1, Programmed cell death protein 1/Programmed cell death 1 ligand 1; experiment: Antagonist activity at PD1/PD-L1 (unknown origin) assessed as disruption of PD-1/PD-L1 complex by measuring PD-L1 dimerization at 50 uM measured after 2 hrs by HTRF assay
[3] = molecular target: T2, Programmed cell death protein 1/Programmed cell death 1 ligand 1 (Homo sapiens, UniProt Q9NZQ7); experiment: Antagonist activity at PD1/PD-L1 (unknown origin) assessed as disruption of PD-1/PD-L1 complex by measuring PD-L1 dimerization measured after 2 hrs by HTRF assay
T2 sequence (Q15116 whole entry): as the sequence (Q15116 whole entry) above
T2 sequence (Q9NZQ7 whole entry): as the sequence (Q9NZQ7 whole entry) above
How it was run: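 PD-1/PD-L1 binding measured by HTRF with a commercial kit following the kit protocol, at 20 μL final volume. Each compound was run as its own dilution series, and plates were incubated 2 h at RT before the TR-FRET read. Signals were background-subtracted on the negative control and normalized to the positive control. Averaged data were fitted with a normalized Hill equation to give the IC50.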

[4] = molecular target: T1, Programmed cell death protein 1/Programmed cell death 1 ligand 1; experiment: Antagonist activity at PD1/PD-L1 (unknown origin) assessed as disruption of PD-1/PD-L1 complex by measuring PD-L1 dimerization by 1H-NMR analysis; settings: filed as antagonist
How it was run: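 PD-L1 was expressed in E. coli BL21 (DE3) as inclusion bodies, then refolded by drop-wise dilution into 0.1 M Tris pH 8.0, 1 M L-Arg HCl, 2 mM EDTA, and 0.25 mM each of oxidized and reduced glutathione. It was dialyzed against 10 mM Tris pH 8.0 with 20 mM NaCl. Final size-exclusion chromatography was run in PBS pH 7.4 for NMR.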

[5] = molecular target: T2, Programmed cell death protein 1/Programmed cell death 1 ligand 1; experiment: Antagonist activity at human PD1/PD-L1 preincubated with PD-L1 for 1 hr followed by incubation with PD1 for 1 hr by ELISA
[6] = molecular target: T1, Programmed cell death protein 1/Programmed cell death 1 ligand 1; experiment: Antagonist activity at PD1/PD-L1 (unknown origin)

Compound | Activity ([2]; filed as antagonist) | IC50 [3] | Activity [2] | further results
Cc1c(-c2ccccc2)cccc1-c1nc2c(s1)CNCC2 |  |  |  | IC50 [1]: ≤ 0.1 µM
Cc1cc2nc(CN)c(NCc3ccccc3)n2cc1OCc1cccc(-c2ccc3c(c2)OCCO3)c1C | Active | 1.83 µM |  | 
Cc1c(Oc2ccc3nc(CN)c(NCc4ccccc4)n3c2)cccc1-c1ccccc1 | Active |  |  | Activity [4]: Active
Cc1c(COc2ccc3nc(CN)c(NC(C)c4ccccc4)n3c2)cccc1-c1ccccc1 (stereo not drawn) | Active | 9.33 µM |  | Activity [4]: Active
Cc1c(COc2ccc3nc(CN)c(NCCc4ccccc4)n3c2)cccc1-c1ccccc1 | Active | 16.8 µM |  | Activity [4]: Active
N#Cc1cncc(COc2cc(O[C@H]3CCc4c(-c5ccccc5F)cccc43)c(Cl)cc2CN2CC[C@@H](O)C2)c1 |  |  |  | IC50 [5]: < 0.1 µM
Cc1c(COc2ccc3nc([C@H](N)CO)c(NCc4ccccc4)n3c2)cccc1-c1ccccc1 |  |  | inactive | 
Cc1c(COc2ccc3nc(CN)c(NCc4ccccc4)n3c2)cccc1-c1ccc2c(c1)OCCO2 | Active | 22.9 µM |  | 
Cc1c(COc2ccc3nc([C@@H](N)CO)c(NCc4ccccc4)n3c2)cccc1-c1ccccc1 |  |  | inactive | 
Cc1c(COc2ccc3nc(CN)c(NCCc4ccccc4)n3c2)cccc1-c1ccc(F)cc1 |  |  | inactive | 
CC(O)C(NC(=O)NC(CC(N)=O)c1nc(C(N)CO)no1)C(=O)O (stereo not drawn) |  |  |  | IC50 [6]: 5000 µM
Cc1c(COc2ccc3nc(CN)c(NCc4cccc(-c5nn[nH]n5)c4)n3c2)cccc1-c1ccc(F)cc1 |  |  | inactive | 
Cc1c(COc2ccc3nc(CN)c(NCc4ccccc4)n3c2)cccc1-c1ccccc1 | Active | 10.2 µM |  | Activity [4]: Active
Cc1c(COc2ccc3nc(CN)c(NCc4cccc(C#N)c4)n3c2)cccc1-c1ccc(F)cc1 |  |  | inactive | 
